From ChEMBL document CHEMBL4004807 (J Med Chem, 2017)
Activity calls are given as the source filed them. The rule behind the calls is not given here.

What was measured:
[1] = Selectivity ratio of EC50 for recombinant rat IP receptor expressed in CHO-K1 cells to EC50 for recombinant human IP receptor expressed in CHO-K1 cells; format: cell-based
[2] = test system: Rattus norvegicus; test: AUC (0 to infinity) in Sprague-Dawley rat at 10 mg/kg, po; format: ADME, organism-based; set-up: dose 10 mg/kg, route oral, time infinity; settings: in vivo
Outline: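 Sprague-Dawley rats, single oral dose of 10.0 mg/kg; AUC0-inf from plasma concentrations.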

[3] = Total clearance in Sprague-Dawley rat plasma at 2 mg/kg, iv or 10 mg/kg, po; format: ADME, organism-based
[4] = Volume of distribution at steady state in Sprague-Dawley rat at 2 mg/kg, iv or 10 mg/kg, po; format: ADME, organism-based; settings: in vivo
[5] = molecular target: T1, Prostacyclin receptor (Homo sapiens, UniProt P43119); test: Ratio of IC50 for IP receptor in human primary platelets to EC50 for recombinant human IP receptor expressed in CHO-K1 cells; format: cell-based
[6] = molecular target: Prostacyclin receptor (Rattus norvegicus, UniProt P43253); test: Agonist activity at recombinant rat IP receptor expressed in CHO-K1 cells assessed as increase in intracellular cAMP level after 1 hr incubation by HTRF method; format: functional, cell-based
Outline: (§1)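 CHO-K1 clonal lines stably expressing IP at minimal levels; cells in PBS with 1 mM IBMX and 0.2% BSA, 200 000 cells/mL. 10-point, 5-fold DMSO serial dilution, top 10 μM; 1 h at room temperature, then HTRF cAMP-D2 and cryptate reagents in lysis buffer, 1 h, time-resolved fluorescence.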

[7] = molecular target: T2, Prostaglandin D2 receptor (Homo sapiens, UniProt Q13258); test: Agonist activity at recombinant human DP1 receptor expressed in CHO-K1 cells assessed as increase in intracellular cAMP level after 1 hr incubation by HTRF method; format: functional, cell-based
T2 sequence (Q13258 whole entry): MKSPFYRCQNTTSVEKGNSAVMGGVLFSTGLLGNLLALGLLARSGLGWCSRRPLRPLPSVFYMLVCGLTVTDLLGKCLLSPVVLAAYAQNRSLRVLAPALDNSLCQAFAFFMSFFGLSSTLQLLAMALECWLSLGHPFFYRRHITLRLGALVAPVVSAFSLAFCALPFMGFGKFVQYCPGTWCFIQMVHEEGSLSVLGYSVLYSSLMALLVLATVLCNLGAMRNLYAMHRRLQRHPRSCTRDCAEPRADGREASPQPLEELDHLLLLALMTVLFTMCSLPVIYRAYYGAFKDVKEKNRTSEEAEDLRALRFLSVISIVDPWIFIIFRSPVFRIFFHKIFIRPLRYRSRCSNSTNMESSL
Outline: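 CHO-K1 clonal line stably expressing DP1 at minimal level; HTRF cAMP assay, 1 h incubation at room temperature, time-resolved fluorescence read-out.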

[8] = molecular target: T1, Prostacyclin receptor; test: Agonist activity at recombinant human IP receptor expressed in CHO-K1 cells assessed as increase in intracellular cAMP level after 1 hr incubation by HTRF method; format: functional, cell-based; outline: as §1
[9] = molecular target: Prostaglandin E2 receptor EP4 subtype (Homo sapiens) (UniProt P35408); test: Agonist activity at recombinant human EP4 receptor expressed in CHO-K1 cells assessed as increase in intracellular cAMP level up to 10 uM after 1 hr incubation by HTRF method; format: functional, cell-based
[10] = molecular target: T1, Prostacyclin receptor; test: Agonist activity at IP receptor in PAH patient-derived primary pulmonary arterial smooth muscle cells assessed as induction of cAMP levels after 1 hr by HTRF method; format: functional
[11] = molecular target: T3, Prostaglandin E2 receptor EP3 subtype (Homo sapiens, UniProt P43115); test: Agonist activity at recombinant human EP3v6 receptor expressed in melanophores assessed as induction of pigment redistribution up to 10 uM after 90 mins; settings: 1.5 h
T3 sequence (P43115 whole entry): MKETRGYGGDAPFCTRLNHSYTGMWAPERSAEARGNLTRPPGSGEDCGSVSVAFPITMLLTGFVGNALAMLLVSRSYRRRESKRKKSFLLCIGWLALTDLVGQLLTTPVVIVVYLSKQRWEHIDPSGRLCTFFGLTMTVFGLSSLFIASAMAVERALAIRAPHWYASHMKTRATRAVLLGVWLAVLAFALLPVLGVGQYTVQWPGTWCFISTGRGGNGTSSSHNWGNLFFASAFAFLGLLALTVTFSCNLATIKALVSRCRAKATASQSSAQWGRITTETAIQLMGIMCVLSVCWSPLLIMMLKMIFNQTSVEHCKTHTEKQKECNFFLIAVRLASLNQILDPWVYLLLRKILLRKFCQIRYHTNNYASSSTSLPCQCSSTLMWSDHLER
Outline: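 Melanophores electroporated with 20 μg human EP3v6 plasmid per 400 μL cells, grown 48 h at 27 °C. Assay buffer 0.7× PBS pH 7.3 with 20 nM melatonin to aggregate pigment, 90 min at room temperature, 650 nm baseline; compounds added (10-point, 5-fold dilutions, top 10 μM final), 90 min room temperature, absorbance reread.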

[12] = molecular target: Prostaglandin E2 receptor EP2 subtype (Homo sapiens) (UniProt P43116); test: Agonist activity at recombinant human EP2 receptor expressed in CHO-K1 cells assessed as increase in intracellular cAMP level up to 10 uM after 1 hr incubation by HTRF method; format: functional, cell-based
[13] = test system: Rattus norvegicus; test: Inhibition of right ventricle hypertrophic response in Sprague-Dawley rat monocrotaline model of pulmonary arterial hypertension assessed as reduction of MCT-induced increase in ratio of right ventricular weight to left ventricle plus septum weight administered via oral gavage twice daily for 21 consecutive days starting 24 hrs after monocrotaline challenge; format: functional
Outline: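 Male rats given 60 mg/kg monocrotaline sc on day 1 (sham: saline) under 30 mg/kg ip pentobarbital; from next day for 20 days dosed by oral gavage twice daily at 10 or 30 mg/kg in 20% HPBCD in saline (vehicle control). Day 21: RV/(LV+S) weights; mPAP via catheter under 60 mg/kg pentobarbital (30 mg/kg group, n = 5); H&E lung sections, 5 animals/group.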

T1 sequence (P43119 whole entry): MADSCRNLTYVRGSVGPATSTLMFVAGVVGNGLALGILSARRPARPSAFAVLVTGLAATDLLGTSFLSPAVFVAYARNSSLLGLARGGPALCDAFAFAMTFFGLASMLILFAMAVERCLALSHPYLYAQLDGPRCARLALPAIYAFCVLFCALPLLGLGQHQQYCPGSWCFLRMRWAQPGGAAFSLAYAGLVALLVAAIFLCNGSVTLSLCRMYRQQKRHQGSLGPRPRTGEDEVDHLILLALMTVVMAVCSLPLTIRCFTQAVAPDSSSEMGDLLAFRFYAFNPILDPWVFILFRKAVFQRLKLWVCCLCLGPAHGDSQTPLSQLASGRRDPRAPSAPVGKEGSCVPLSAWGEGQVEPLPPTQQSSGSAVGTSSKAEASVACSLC
Prostaglandin E2 receptor EP2 subtype (Homo sapiens), sequence (P43116 whole entry): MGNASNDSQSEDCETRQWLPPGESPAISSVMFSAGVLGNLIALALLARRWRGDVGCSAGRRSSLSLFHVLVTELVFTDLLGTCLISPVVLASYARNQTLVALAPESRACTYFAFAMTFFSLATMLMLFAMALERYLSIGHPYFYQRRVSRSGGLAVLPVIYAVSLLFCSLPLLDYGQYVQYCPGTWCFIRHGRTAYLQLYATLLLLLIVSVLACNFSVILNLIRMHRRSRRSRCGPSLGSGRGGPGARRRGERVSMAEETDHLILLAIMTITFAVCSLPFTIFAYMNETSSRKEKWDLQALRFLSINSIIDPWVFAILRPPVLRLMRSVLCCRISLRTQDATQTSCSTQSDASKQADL
Prostaglandin E2 receptor EP4 subtype (Homo sapiens), sequence (P35408 whole entry): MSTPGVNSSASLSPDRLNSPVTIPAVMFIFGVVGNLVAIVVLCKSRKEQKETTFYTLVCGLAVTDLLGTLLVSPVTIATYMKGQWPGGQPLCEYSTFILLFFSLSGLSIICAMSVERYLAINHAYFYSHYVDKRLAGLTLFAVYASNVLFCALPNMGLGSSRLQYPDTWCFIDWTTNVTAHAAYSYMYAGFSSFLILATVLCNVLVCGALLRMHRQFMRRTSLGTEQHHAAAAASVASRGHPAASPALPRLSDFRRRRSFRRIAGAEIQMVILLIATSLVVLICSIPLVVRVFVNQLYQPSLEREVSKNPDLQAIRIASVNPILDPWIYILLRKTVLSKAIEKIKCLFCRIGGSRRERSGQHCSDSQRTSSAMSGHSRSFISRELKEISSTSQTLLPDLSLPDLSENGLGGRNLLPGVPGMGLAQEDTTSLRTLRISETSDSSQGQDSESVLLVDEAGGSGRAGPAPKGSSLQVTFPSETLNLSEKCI
Prostacyclin receptor (Rattus norvegicus, UniProt P43253), sequence (P43253 whole entry): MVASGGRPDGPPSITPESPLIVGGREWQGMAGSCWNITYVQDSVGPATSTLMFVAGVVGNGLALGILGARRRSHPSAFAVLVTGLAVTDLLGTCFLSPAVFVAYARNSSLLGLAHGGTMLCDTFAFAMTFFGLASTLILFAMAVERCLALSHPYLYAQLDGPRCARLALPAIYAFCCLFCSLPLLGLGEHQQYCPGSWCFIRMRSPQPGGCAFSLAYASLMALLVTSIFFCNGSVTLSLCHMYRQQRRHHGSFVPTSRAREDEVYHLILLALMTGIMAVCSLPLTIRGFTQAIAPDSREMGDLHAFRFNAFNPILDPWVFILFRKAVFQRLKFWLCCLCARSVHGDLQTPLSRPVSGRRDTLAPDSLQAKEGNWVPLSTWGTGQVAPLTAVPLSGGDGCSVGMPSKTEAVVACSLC

Structure (SMILES)	Ratio EC50 [1]	AUC [2] [ng·h/mL]	Vd [4] [L/kg]	Ratio IC50/EC50 [5]	also measured
COc1ccc(N(C(=O)OC[C@H]2CC[C@H](COCC(=O)O)CC2)c2ccccc2)cc1	10 to 30	3400	0.71	2 to 10	clearance [3]: 56.7 mL/min/kg
CC(C)N(CCCCOCC(=O)NS(C)(=O)=O)c1cnc(-c2ccccc2)c(-c2ccccc2)n1 [SELEXIPAG]	10 to 30	–	–	2 to 10	EC50 [6]: 200 nM; EC50 [7]: 100 nM; EC50 [8]: 6 nM
O=C(O)COC[C@H]1CC[C@H](COC(=O)N(c2ccccc2)c2ccc(F)c(F)c2)CC1	10 to 30	4500	1.1	2 to 10	clearance [3]: 10 mL/min/kg
Cc1ccc(N(C(=O)OC[C@H]2CC[C@H](COCC(=O)O)CC2)c2ccccc2)cc1	10 to 30	–	–	2 to 10	–
O=C(O)COC[C@H]1CC[C@H](COC(=O)N(c2ccccc2)c2cccc(F)c2)CC1	10 to 30	7900	2.74	2 to 10	Activity [9]: inactive; clearance [3]: 20 mL/min/kg; Activity [10]: Active; Activity [11]: Active; Activity [12]: inactive; inhibition [13]: Dose-dependent effect
COc1cccc(N(C(=O)OC[C@H]2CC[C@H](COCC(=O)O)CC2)c2ccccc2)c1	10 to 30	1900	6.3	2 to 10	–
O=C(O)COC[C@H]1CC[C@H](COC(=O)N(c2ccccc2)c2ccc(F)c(Cl)c2)CC1	10 to 30	–	–	2 to 10	–
O=C(O)COC[C@H]1CC[C@H](COC(=O)N(c2ccc(Cl)cc2)c2cccc(F)c2)CC1	10 to 30	–	–	2 to 10	–
COc1ccc(N(C(=O)OC[C@H]2CC[C@H](COCC(=O)O)CC2)c2cccc(F)c2)cc1	10 to 30	–	–	2 to 10	–
O=C(O)COC[C@H]1CC[C@@H](COC(=O)N(c2ccccc2)c2cccc(F)c2)CC1	10 to 30	–	–	2 to 10	–
CC#CCC(C)[C@H](O)/C=C/[C@@H]1[C@H]2C/C(=C/CCCC(=O)O)C[C@H]2C[C@H]1O (stereo partly specified) [ILOPROST]	–	–	–	–	Activity [11]: Active
CC(C)N(CCCCOCC(=O)O)c1cnc(-c2ccccc2)c(-c2ccccc2)n1	–	–	–	–	Activity [10]: Active
